Measured values published in ChEMBL document CHEMBL4052683, “The discovery of benzoxazine sulfonamide inhibitors of NaV1.7: Tools that bridge efficacy and target engagement” (Bioorg Med Chem Lett, 2017).
The source made the active and inactive calls. The rule behind the calls is not given here.

Key:
[1] = target: T1, Sodium channel protein type 9 subunit alpha (Homo sapiens, UniProt Q15858); experiment: Inhibition of human NaV1.7 expressed in HEK293 cells at holding potential of -125 mV with test potentials to -10 mV by whole cell voltage clamp method; type: cell-based
[2] = target: Sodium channel protein type 5 subunit alpha (Homo sapiens, UniProt Q14524); experiment: Inhibition of human NaV1.5 expressed in […] cells at holding potential of -125 mV with test potentials to -10 mV by whole cell voltage clamp method; type: cell-based
Rattus norvegicus = experiment: Unbound clearance in rat at 0.5 mg/kg, iv by LC-MS/MS method; type: ADME, organism-based; conditions: in vivo
How it was run: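 Male rats given 0.5 mg/kg intravenously as a solution in DMSO. Unbound clearance was calculated as rat clearance divided by unbound fraction, with unbound fraction determined by equilibrium dialysis.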

[3] = Clearance in rat at 0.5 mg/kg, iv by LC-MS/MS method; type: ADME, organism-based; conditions: in vivo
How it was run: (§1)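 Male rats got 0.5 mg/kg IV as a DMSO solution. Unbound clearance was taken as rat clearance divided by the unbound fraction from equilibrium dialysis.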

[4] = Unbound fraction in rat plasma at 5 uM by ultracentrifugation and LC-MS/MS method; type: ADME, cell-free
[5] = Protein binding in rat plasma at 5 uM by ultracentrifugation and LC-MS/MS method; type: ADME, cell-free; conditions: read-out: PPB (converted)
[6] = AUC (infinity) in rat at 0.5 mg/kg, iv by LC-MS/MS method; type: ADME, organism-based; set-up: dose 0.5 mg/kg, time infinity, route intravenous; conditions: in vivo; how it was run: as §1
[7] = Half life in rat at 0.5 mg/kg, iv by LC-MS/MS method; type: ADME, organism-based; conditions: in vivo; how it was run: as §1
[8] = Half life in rat at 10 mg/kg, po by LC-MS/MS method; type: ADME, organism-based; conditions: in vivo
[9] = Cmax in mouse at 30 mg/kg, po by LC-MS/MS method; type: ADME, organism-based; set-up: dose 30 mg/kg, route oral; conditions: in vivo
[10] = Tmax in rat at 10 mg/kg, po by LC-MS/MS method; type: ADME, organism-based; conditions: in vivo
[11] = Oral bioavailability in rat at 10 mg/kg by LC-MS/MS method; type: ADME, organism-based; conditions: in vivo
Plasma [12] = experiment: Plasma concentration in Sprague-Dawley rat model of formalin-induced nociception behavior at 10 mg/kg, po; type: ADME, organism-based; conditions: in vivo
How it was run: (§2)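 Sprague Dawley rats got 10, 30 or 100 mg/kg PO in 30% (w/v) hydroxypropyl β-cyclodextrin, pH 10.0 with KOH. Total phase II formalin-induced flinches were counted. Morphine sulfate 2 mg/kg SC served as control. Unbound plasma levels were measured and compared with the rat NaV1.7 IC50.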

Plasma [13] = experiment: Plasma concentration in Sprague-Dawley rat model of formalin-induced nociception behavior at 100 mg/kg, po; type: ADME, organism-based; conditions: in vivo; how it was run: as §2
Plasma [14] = experiment: Plasma concentration in C57BL/6 mouse model of formalin-induced nociception behavior at 30 mg/kg, po; type: ADME, organism-based; conditions: in vivo
How it was run: (§3)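 Male C57BL/6 mice got 30, 60 or 100 mg/kg PO in 30% (w/v) hydroxypropyl β-cyclodextrin in water, pH 10.0 with KOH. Formalin (2%) was injected subcutaneously into the dorsal hind paw, and total phase II paw licking and lifting were scored. Morphine sulfate 3 mg/kg SC served as control. Unbound plasma concentration was divided by the mouse NaV1.7 IC50.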

[15] = Ratio of unbound plasma concentration in Sprague-Dawley rat model of formalin-induced nociception behavior at 30 mg/kg, po to IC50 for rat Nav1.7 by whole cell voltage clamp method
How it was run: (§4)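 Total phase II formalin-induced flinches were scored. Unbound plasma concentration was determined at each dose and related to the rat NaV1.7 IC50.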

[16] = Ratio of unbound plasma concentration in C57BL/6 mouse model of formalin-induced nociception behavior at 100 mg/kg, po to IC50 for mouse Nav1.7 by whole cell voltage clamp method; how it was run: as §3
[17] = Ratio of unbound plasma concentration in C57BL/6 mouse model of histamine-induced pruritus at 60 mg/kg, po to IC50 for mouse Nav1.7 by whole cell voltage clamp method
How it was run: (§5)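 The formalin arm received 2% formalin subcutaneously into the dorsal hind paw, and total phase II licking and lifting was scored. The pruritus arm was dosed 120 min before histamine (8.15mM, intradermal, nape of neck), and scratch bouts were counted over 0-30 min. Unbound plasma concentration was determined at each dose.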

[18] = Ratio of unbound plasma concentration in C57BL/6 mouse model of histamine-induced pruritus at 100 mg/kg, po to IC50 for mouse Nav1.7 by whole cell voltage clamp method; how it was run: as §5
Mus musculus [19] = experiment: Analgesic activity in C57BL/6 mouse model of formalin-induced nociception behavior assessed as reduction in formalin-evoked paw lifting/licking at 30 mg/kg, po; type: functional; how it was run: as §3
Mus musculus [20] = experiment: Analgesic activity in C57BL/6 mouse model of formalin-induced nociception behavior assessed as reduction in formalin-evoked paw lifting/licking at 100 mg/kg, po; type: functional; how it was run: as §3
Mus musculus [21] = experiment: Anti-pruritic activity in C57BL/6 mouse model of histamine-induced pruritus assessed as reduction in histamine-induced scratching at 60 mg/kg, po dosed 120 mins before test; type: functional
How it was run: (§6)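 Male C57BL/6 mice got 30, 60 or 100 mg/kg PO in 30% hydroxypropyl β-cyclodextrin, pH 10.0, 120 min before the test. Histamine (8.15mM) was given intradermally to the nape of the neck just before testing, and scratch bouts were counted over 0–30 min. Diphenhydramine 30 mg/kg PO in water, 90 min before, served as control. Unbound plasma concentrations were measured.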

Mus musculus [22] = experiment: Anti-pruritic activity in C57BL/6 mouse model of histamine-induced pruritus assessed as reduction in histamine-induced scratching at 100 mg/kg, po dosed 120 mins before test; type: functional; how it was run: as §6
Plasma [23] = experiment: Unbound plasma concentration in Sprague-Dawley rat model of formalin-induced nociception behavior at 10 mg/kg, po; type: ADME, organism-based; conditions: in vivo; how it was run: as §4
Plasma [24] = experiment: Unbound plasma concentration in C57BL/6 mouse model of formalin-induced nociception behavior at 30 mg/kg, po; type: ADME, organism-based; conditions: in vivo; how it was run: as §5
Plasma [25] = experiment: Unbound plasma concentration in C57BL/6 mouse model of formalin-induced nociception behavior at 60 mg/kg, po; type: ADME, organism-based; conditions: in vivo; how it was run: as §5
Plasma [26] = experiment: Unbound plasma concentration in C57BL/6 mouse model of formalin-induced nociception behavior at 100 mg/kg, po; type: ADME, organism-based; conditions: in vivo; how it was run: as §5
Plasma [27] = experiment: Unbound plasma concentration in C57BL/6 mouse model of histamine-induced pruritus at 100 mg/kg, po; type: ADME, organism-based; conditions: in vivo; how it was run: as §5
[28] = target: Histamine H2 receptor (Homo sapiens) (UniProt P25021); experiment: Displacement of [125I]APT from human recombinant histamine H2 receptor expressed in CHO cells at 10 uM by radioligand displacement assay; type: cell-based
[29] = target: T1, Sodium channel protein type 9 subunit alpha; experiment: Displacement of (P)-1-(30-chloro-2-fluoro-5,50-dimethoxy-[1,10biphenyl]-4-yl)-N-(isoxazol-3-yl)-2-oxo-1,2-dihydroquinoline-6-sulfonamide[50-methoxy-C3H3] from human NaV1.7 expressed in HEK293 cell membranes incubated for 1 hr by beta counting method
How it was run: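 Human NaV1.7 radioligand displacement using the tritiated 5'-methoxy-labelled dihydroquinoline sulfonamide ligand, which binds the VSDIV pocket.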

[30] = target: Sodium channel protein type 10 subunit alpha (Rattus norvegicus, UniProt Q62968); experiment: Inhibition of NaV1.8 in rat DRG neurons assessed as reduction in tetrodotoxin-resistant sodium channel currents at holding potential of -140 mV by manual patch clamp electrophysiology assay

T1 sequence (Q15858 whole entry): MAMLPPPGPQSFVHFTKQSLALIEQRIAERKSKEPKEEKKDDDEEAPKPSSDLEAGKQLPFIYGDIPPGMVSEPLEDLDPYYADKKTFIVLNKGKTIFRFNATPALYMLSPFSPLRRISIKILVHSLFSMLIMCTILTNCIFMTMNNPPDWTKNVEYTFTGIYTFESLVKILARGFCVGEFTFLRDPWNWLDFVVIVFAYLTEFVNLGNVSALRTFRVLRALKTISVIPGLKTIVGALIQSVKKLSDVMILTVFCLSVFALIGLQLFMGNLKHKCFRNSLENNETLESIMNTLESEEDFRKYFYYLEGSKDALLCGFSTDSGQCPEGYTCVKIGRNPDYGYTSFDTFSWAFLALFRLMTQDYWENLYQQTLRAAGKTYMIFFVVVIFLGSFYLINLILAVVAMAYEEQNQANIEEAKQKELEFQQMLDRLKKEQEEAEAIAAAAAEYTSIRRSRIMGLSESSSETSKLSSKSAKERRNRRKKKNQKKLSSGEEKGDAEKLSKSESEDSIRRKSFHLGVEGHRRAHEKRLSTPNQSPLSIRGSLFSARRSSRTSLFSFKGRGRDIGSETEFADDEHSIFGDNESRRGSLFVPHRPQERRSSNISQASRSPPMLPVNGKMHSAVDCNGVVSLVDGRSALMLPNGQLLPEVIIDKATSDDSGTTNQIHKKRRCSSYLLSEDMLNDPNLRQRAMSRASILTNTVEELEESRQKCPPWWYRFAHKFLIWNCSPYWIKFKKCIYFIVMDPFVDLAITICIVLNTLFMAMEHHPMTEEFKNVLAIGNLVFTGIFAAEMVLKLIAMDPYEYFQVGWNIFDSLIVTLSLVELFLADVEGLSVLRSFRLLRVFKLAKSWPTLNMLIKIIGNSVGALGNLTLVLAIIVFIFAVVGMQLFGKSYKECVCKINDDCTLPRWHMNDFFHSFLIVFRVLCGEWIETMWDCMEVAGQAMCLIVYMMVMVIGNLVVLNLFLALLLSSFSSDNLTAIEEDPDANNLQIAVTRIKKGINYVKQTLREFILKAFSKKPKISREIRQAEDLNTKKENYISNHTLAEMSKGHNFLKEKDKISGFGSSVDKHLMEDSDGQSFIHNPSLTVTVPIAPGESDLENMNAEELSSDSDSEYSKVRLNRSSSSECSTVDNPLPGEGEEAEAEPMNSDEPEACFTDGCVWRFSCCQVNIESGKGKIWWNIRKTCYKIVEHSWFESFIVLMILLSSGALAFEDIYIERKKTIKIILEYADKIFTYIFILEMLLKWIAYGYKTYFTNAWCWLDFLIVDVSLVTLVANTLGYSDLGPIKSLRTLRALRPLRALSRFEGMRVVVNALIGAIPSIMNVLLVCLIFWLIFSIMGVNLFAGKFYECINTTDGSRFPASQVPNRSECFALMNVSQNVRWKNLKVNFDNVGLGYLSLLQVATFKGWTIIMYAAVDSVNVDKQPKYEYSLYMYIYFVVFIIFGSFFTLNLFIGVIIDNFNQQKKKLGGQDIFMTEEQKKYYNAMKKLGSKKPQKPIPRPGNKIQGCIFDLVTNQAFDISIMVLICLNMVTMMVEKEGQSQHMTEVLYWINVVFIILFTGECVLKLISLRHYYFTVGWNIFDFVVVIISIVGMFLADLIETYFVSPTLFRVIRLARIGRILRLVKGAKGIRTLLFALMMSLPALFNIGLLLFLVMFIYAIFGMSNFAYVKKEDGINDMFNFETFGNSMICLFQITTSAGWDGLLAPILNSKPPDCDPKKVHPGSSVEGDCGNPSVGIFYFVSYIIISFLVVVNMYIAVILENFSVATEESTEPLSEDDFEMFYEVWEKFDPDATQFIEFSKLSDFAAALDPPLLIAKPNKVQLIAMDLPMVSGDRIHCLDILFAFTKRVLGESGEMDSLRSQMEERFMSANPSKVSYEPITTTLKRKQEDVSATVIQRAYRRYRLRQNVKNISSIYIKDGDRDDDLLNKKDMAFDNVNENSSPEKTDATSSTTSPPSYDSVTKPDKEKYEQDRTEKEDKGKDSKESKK
Sodium channel protein type 5 subunit alpha, sequence (Q14524 whole entry): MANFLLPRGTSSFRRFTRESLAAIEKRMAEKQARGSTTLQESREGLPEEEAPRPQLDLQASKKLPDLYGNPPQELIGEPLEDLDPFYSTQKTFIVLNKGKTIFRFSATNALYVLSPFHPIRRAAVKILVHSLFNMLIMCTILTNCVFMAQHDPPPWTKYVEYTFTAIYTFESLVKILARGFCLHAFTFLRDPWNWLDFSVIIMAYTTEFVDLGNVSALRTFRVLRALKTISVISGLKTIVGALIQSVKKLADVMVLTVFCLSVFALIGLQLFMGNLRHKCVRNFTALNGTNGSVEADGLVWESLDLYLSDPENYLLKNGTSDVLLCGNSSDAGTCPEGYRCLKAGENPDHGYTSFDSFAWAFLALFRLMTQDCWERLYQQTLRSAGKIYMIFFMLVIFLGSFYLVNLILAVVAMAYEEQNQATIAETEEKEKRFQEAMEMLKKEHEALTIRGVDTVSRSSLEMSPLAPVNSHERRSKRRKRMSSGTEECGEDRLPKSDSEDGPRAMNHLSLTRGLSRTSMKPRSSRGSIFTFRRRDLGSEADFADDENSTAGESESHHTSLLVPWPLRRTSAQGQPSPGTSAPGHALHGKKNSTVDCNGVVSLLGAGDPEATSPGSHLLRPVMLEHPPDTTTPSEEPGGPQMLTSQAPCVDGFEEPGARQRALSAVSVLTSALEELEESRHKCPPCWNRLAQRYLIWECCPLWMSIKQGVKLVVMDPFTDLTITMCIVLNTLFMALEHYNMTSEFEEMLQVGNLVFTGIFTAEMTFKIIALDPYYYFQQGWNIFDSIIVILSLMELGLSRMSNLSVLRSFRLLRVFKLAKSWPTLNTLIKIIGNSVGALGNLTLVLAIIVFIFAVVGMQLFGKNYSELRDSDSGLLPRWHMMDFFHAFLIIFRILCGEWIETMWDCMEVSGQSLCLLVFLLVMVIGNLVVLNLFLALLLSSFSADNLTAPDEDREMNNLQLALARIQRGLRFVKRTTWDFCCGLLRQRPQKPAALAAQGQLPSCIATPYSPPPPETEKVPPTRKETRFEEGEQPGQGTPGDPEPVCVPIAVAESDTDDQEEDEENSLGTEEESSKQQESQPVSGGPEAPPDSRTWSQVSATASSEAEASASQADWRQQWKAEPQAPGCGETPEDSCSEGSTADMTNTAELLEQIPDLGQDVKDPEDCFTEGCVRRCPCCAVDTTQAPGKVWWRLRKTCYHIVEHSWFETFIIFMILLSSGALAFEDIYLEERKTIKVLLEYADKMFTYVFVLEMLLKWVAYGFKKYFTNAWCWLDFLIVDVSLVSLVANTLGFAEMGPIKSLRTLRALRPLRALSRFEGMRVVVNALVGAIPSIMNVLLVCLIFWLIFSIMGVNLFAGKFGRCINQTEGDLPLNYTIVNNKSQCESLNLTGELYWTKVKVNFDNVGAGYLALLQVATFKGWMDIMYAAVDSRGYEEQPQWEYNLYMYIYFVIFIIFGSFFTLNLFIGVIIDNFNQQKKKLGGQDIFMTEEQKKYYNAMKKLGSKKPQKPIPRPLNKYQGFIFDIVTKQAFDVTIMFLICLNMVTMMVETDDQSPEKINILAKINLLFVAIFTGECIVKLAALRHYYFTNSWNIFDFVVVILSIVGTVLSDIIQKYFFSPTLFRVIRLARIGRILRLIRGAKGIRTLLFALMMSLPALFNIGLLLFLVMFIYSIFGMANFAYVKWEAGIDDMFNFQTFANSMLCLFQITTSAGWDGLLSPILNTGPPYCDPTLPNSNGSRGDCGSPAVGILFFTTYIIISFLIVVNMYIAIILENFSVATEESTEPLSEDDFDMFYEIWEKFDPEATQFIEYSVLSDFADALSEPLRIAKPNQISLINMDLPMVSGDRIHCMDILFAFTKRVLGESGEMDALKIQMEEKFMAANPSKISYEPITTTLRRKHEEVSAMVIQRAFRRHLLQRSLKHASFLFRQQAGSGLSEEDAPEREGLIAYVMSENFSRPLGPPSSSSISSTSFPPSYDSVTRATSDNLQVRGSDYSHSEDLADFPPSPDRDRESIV
Histamine H2 receptor (Homo sapiens), sequence (P25021 whole entry): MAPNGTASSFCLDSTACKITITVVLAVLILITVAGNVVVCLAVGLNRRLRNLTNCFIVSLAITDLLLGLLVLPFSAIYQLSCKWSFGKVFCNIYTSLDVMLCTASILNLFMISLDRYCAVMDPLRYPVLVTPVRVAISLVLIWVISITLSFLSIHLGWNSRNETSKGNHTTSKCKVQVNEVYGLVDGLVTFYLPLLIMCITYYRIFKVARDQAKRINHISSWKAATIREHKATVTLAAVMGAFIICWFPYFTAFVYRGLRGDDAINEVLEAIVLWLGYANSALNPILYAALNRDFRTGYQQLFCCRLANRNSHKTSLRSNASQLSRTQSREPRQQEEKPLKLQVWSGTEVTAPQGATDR

With `N#Cc1cc(C(F)(F)F)ccc1N1CCOc2cc(S(=O)(=O)Nc3nccs3)c(F)cc21` the IC50 [1] was 140 nM, the IC50 [2] was 320 to 330 nM and the CL free (Rattus norvegicus) was 650 mL/min/kg. For the same compound, the clearance [3] was 10 mL/min/kg, the fraction unbound at 5 µM [4] was 0.015 and the fraction unbound at 5 µM [5] was 0.015. The AUC(0-inf) [6] was 1.8 µM·h, the half-life [7] was 3.6 h and the half-life [8] was 9.8 h. It also gave a Cmax [9] of 58000 nM, a Tmax [10] of 6.7 h and a bioavailability [11] of 57%. It also gave a concentration (Plasma [12]) of 1700 nM, a concentration (Plasma [13]) of 11000 nM and a concentration (Plasma [14]) of 51000 nM. For the same compound, the Ratio [15] was 1.3, the Ratio [16] was 16 and the Ratio [17] was 10. For the same compound, the Ratio [18] was 11, the MPE (Mus musculus [19]) was 5% and the MPE (Mus musculus [20]) was 77%. For the same compound, the MPE (Mus musculus [21]) was 71%, the MPE (Mus musculus [22]) was 80% and the “Cp(f)” value (Plasma [23]) was 27 nM. For the same compound, the “Cp(f)” value (Plasma [24]) was 300 nM, the “Cp(f)” value (Plasma [25]) was 620 nM and the “Cp(f)” value (Plasma [26]) was 920 nM. The “Cp(f)” value (Plasma [27]) was 680 nM, the inhibition [28] was “inactive” and the IC50 [29] was 37 nM. The IC50 [30] was > 30000 nM.
